M1 antagonist: antagonists of rat M1 muscarinic receptor; P08482; CHO-M1 cells, Fluo-4 calcium, ACh EC80 antagonist mode; stronger effect = lower value; B-score at 10 µM; 64,000 compounds, 3.4% hits; AID 628;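 active means calcium fluorescence response, raw or row-and-column corrected B-score, differing from the plate sample mean either way at a set confidence level, mostly lower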
M1 ag: activates the M1 muscarinic receptor | CHO-M1 cells, Fluo-4 calcium fluorescence, agonist mode; stronger effect = higher value | B-score at 10 µM | 64,000 compounds, 3% hits | AID 626;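 active means fluorescence rise, raw or as B-score row- and column-corrected plate score, outside the 99.7% band of its plate's samples, either direction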
S1P1 ag pot: S1P1 (human) agonism or agonism potentiation; P21453; S1P1 CRE-bla cells, forskolin, beta-lactamase FRET, potentiator mode; S1P1 agonist co-added at EC20, 2 nM; 100% = saturating reference agonist, 0% = basal; activation, % at 9.5 µM; 56,000 compounds, 0.57% hits; AID 449;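 active means activation above a cutoff set at the mean activation of all tested compounds plus 3 SD, cut at about 54% in these data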;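 further: forskolin at 4 µM as EC80 and the EC20 agonist is SEW2871; 100% = SEW2871 at its EC100 plus forskolin at EC80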
S1P3 ag: activates the human S1P3 receptor; Q99500; S1P3 NFAT-BLA reporter cells, agonism, FRET ratio; relative to 1 µM S1P, basal subtracted; activation, % at 4.5 µM; 60,000 compounds, 0.1% hits; AID 373;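 active means activation above the screen-wide mean plus 3 SD, cut at about 4.5% in these data, passing the limit was not always enough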
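Material: Human S1P3 NFAT-BLA reporter CHO cells | Incubation: Overnight plating, 4 h compound 37 °C, 2 h substrate RT | Signal: FRET β-lactamase substrate fluorescence, excitation 405 nm, 460/535 nm emission ratio, background-subtracted | Compound: 4.5 µM final, single dose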
TNAP act mid DEA: human TNAP activation, intermediate phosphate acceptor; P05186; purified TNAP, CDP-star luminescence, 100 mM DEA, 30 min; stronger effect = higher value; scale: 0 levamisole-inhibited, 1 vehicle-only enzyme; activation factor at 20 µM; 64,000 tested, under 10 active; AID 813;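 active means activation factor of at least 2 at 20 µM, relative to controls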
D1 mod: allosterically modulates the human D1 dopamine receptor; P21728; HEK293 D1, CRE-luciferase, dopamine EC30 potentiation; actives deviate in either direction; B-score at 10 µM; 58,000 compounds, 5.9% hits;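 active means luminescence count or its row- and column-corrected plate score outside the 99.7% band of the plate's sample wells, on either side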
Target sequence (P21728 whole entry, looked up): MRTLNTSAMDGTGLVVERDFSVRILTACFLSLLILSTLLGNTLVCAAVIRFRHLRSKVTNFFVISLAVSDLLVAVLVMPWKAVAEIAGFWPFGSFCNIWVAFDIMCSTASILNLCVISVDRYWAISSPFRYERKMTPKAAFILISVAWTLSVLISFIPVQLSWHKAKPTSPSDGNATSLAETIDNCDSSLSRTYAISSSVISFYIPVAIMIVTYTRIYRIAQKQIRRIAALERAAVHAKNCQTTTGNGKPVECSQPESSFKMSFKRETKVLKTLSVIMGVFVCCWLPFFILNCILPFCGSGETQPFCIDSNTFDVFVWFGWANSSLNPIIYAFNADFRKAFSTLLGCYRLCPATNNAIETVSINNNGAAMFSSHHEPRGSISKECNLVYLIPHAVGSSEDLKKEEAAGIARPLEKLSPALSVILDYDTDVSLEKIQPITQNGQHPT
D1 mod confirm: confirmation of human D1 dopamine receptor allosteric modulators; HEK293 D1 CRE-luciferase, dopamine EC30 potentiation; stronger effect = higher value; luminescence at 10 µM; shares compounds with D1 mod; 2,200 compounds, 88% hits;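 active means luminescence in either of two replicates above the same-plate mean plus 3 SD of the low-dose dopamine control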
D1 no dopamine: D1 (human) signaling in absence of dopamine; luminescence at 10 µM; 1,900 compounds, 0.8% hits; shares compounds with D1 mod; HEK293 D1 CRE-luciferase, luminescence, no dopamine; stronger effect = higher value; in the data active means luminescence above about 3900
Isoprot counter: counter-screen for D1 modulators: isoproterenol response in HEK293 cells; shares compounds with D1 mod; HEK293 D1 CRE-luciferase, isoproterenol EC30 counter-screen; stronger effect = higher value; luminescence at 10 µM; 2,200 compounds, 63% hits; AID 647;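 active means luminescence in either replicate above plate mean of wells with a partly effective reference agonist dose plus 3 SD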;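 further: isoproterenol raises cAMP through native beta-adrenoceptor Gs so signal bypasses D1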
The depositor's hits bear a star; · = no result given. An excerpt weighted towards active compounds, which were near 11% of everything screened.

SMILES	M1 antagonist	M1 ag	S1P1 ag pot	S1P3 ag	TNAP act mid DEA	D1 mod	D1 mod confirm	D1 no dopamine	Isoprot counter
COc1cc2c(cc1OC)/C(=C/C#N)NC(C)(C)C2	-0.00703	0.644	-15.0	-0.3	0.9	10.1*	16360*	1644	5416*
c1ccc2[nH]c(CN3CCN(c4ncnc5c4oc4ccccc45)CC3)nc2c1	0.281	2.28	-2.4	-1.2	1	9.59*	14816*	·	4708*
CNc1oc(-c2ccccc2)nc1C#N	-1.34	0.0567	7.6	-1.6	0.9	7.41*	11304*	1648	3240*
Brc1ccc(-c2nn3c(Cc4ccccc4)nnc3s2)o1	0.467	0.027	13.9	-0.8	0.9	3.81*	11236*	1820	3280
COc1ccc(-c2cc(C(F)(F)F)nc(N3CCN(C)CC3)n2)cc1	·	·	·	·	0.9	0.0725	·	·	·
CCOc1ccc(S(=O)(=O)Nc2cc(OC)ccc2OC)cc1	-0.871	0.36	10.7	-1.2	0.9	4.49*	11952*	1748	3600*
COCCNc1oc(-c2ccc(Cl)cc2)nc1C#N	-0.343	-0.198	1.2	-2.6	0.9	0.622	·	·	·
Cc1noc(C)c1CSc1ncnc2sc(C)c(C)c12	-0.129	0.677	-45.3	-1.0	0.9	5.23*	10232*	1588	3508*
CCc1nnc(NC(=O)CSc2ncc(-c3ccccc3)n2CC)s1	-0.0566	0.566	5.9	-0.4	0.9	3.51*	8216*	1656	3040
O=C(CN1CCOCC1)Nc1ccc(Oc2ccc(NC(=O)CN3CCOCC3)cc2)cc1	-0.238	0.863	-11.3	-1.0	1	-0.813	·	·	·
CCOC(=O)c1c(N)nn(C(=O)C(C)(C)C)c1-c1ccccc1	-0.394	-0.0382	15.1	-0.2	0.9	1.52	·	·	·
Cc1cccc(NC(=O)CCN2C(=O)C3C4C=CC(C4)C3C2=O)n1 (stereo not given)	-1.31	0.0257	-8.4	-0.7	1	0.0296	·	·	·
Cc1ccc(-c2cc(C(F)F)nc(NCC3CCCO3)n2)cc1 (stereo not given)	0.617	-0.106	·	·	0.8	3.31*	14888*	·	3624*
COCCOC(=O)C(C#N)c1nc2ccccc2nc1N1CCCC1 (stereo not given)	-0.553	-1.45	9.9	0.2	0.9	3.2	·	·	·
N#Cc1nc(-c2ccco2)oc1NCc1ccc(F)cc1	-0.341	-0.00443	-5.3	0.0	0.9	6.57*	12560*	1876	3668*
COc1cc2c(cc1OC)CN(C(=O)CCCN1C(=O)c3ccccc3C1=O)CC2	-0.392	0.122	-79.7	-1.8	0.9	5.05*	7424*	1616	3264*
CN1C(=O)CSc2ccc(NC(=O)NCCC3=CCCCC3)cc21	-0.00491	0.821	·	·	1	·	·	·	·
c1ccn(-c2ncnc3sc4c(c23)CCCC4)c1	0.272	0.759	-13.0	-1.2	0.9	7.57*	13568*	·	3372*
Cc1sc2ncnc(SC(C)C#N)c2c1C (stereo not given)	0.0487	0.0143	-21.2	-0.9	0.9	4.94*	6756	1584	2636
CCOCCCNC(=O)C1c2ccccc2C(=O)N2CCc3ccccc3C12 (stereo not given)	-0.772	0.00579	8.7	-0.6	1	0.404	·	·	·
CCOC(=O)c1c(NC(=O)OC)sc(C(=O)N(C)C)c1C	-0.281	-0.0881	·	·	0.9	4.1*	13484*	1692	3492*
CC(=O)NC1C(=O)Nc2c1cccc2C(F)(F)F (stereo not given)	0.305	-0.262	-12.1	-1.7	0.9	-0.0318	·	·	·
CC1(C)Cc2c(c(-c3ccco3)nc3n[nH]c(N)c23)CO1	-0.0946	-0.279	-6.0	-0.9	1	11.4*	17288*	1464	4488*
COc1ccc(N2CCN(C(=O)c3ccc(CS(=O)(=O)c4ccc(OC)cc4)o3)CC2)cc1	-1.37	0.253	9.5	0.3	1	0.162	·	·	·
CC(C)(C)OC(=O)NCCCCCc1nnc(SCC(=O)Nc2cccc(Cl)c2)o1	-0.771	3.51	8.7	0.5	0.9	-0.688	·	·	·
SMILES	M1 antagonist	M1 ag	S1P1 ag pot	S1P3 ag	TNAP act mid DEA	D1 mod	D1 mod confirm	D1 no dopamine	Isoprot counter
CCCOn1c(OCC(C)C)nc2ccccc2c1=O	-0.00336	0.147	4.2	-0.5	0.9	4.46*	12220*	1508	3724*
CCOC(=O)c1nn(-c2ccccc2C)c(=O)c(C#N)c1C	-0.00766	0.612	·	·	0.9	3.11*	9504*	·	3032
CCOC(=O)c1c(/N=C/N(C)C)sc(C(=O)OC)c1C	0.371	-0.333	·	·	1	3.7*	8988*	·	2516*
Cc1cccc(C)c1OCCCCc1c(C)n[nH]c1C	-0.847	0.137	36.8	-1.1	1.1	-0.554	·	·	·
Cc1ccc(-n2ncc3c(NCCCn4ccnc4)ncnc32)c(C)c1	-0.208	-0.438	-20.8	-0.8	1	·	·	·	·
O=C(CSc1nnnn1-c1ccccc1)N1CCc2ccccc2C1	-0.839	0.221	1.9	-1.3	0.9	5.38*	5840*	·	2452
c1ccc(Cn2nnc3c(N4CCc5ccccc54)ncnc32)cc1	0.291	1.47	0.0	0.3	0.9	2.98*	6044*	1608	2632
Cc1sc2ncnc(SCc3ccco3)c2c1C	0.197	1.36	-14.3	0.3	0.9	0.535	·	·	·
COc1ccc(CCNc2c(N)n(Cc3ccccc3)c(=O)[nH]c2=O)cc1OC	-0.111	-1.02	-16.2	-0.8	1	4.74*	14452*	1596	5560*
COc1ccc(C(=O)N2CCC(N3CCN(c4ccccc4)CC3)CC2)cc1OC	-1.16	-0.301	-13.4	-3.7	1	·	·	·	·
CC(C)OC(=O)CSc1nnc(-c2ccc(Cl)cc2Cl)o1	-0.0832	2.41	9.7	-0.7	0.9	-1.7	·	·	·
O=C(NCc1cccc(C(F)(F)F)c1)C1CCN(c2ncccn2)CC1	-0.456	-0.00155	4.3	-0.4	0.9	0.572	·	·	·
CCOc1ccc(CCNC(=O)CCN2C(=O)COc3ccccc32)cc1OCC	-0.0129	0.205	-7.8	-0.7	1	2.73*	9680*	1836	3320*
COc1ccc(CCNC(=O)Cn2cnc3c(nnn3Cc3ccccc3F)c2=O)cc1OC	-0.381	0.107	-9.8	-0.9	·	0.231	·	·	·
CCOC(=O)c1nnn(-c2ccccc2C#N)c1C	0.000627	-0.85	-0.7	-0.9	0.9	-0.672	·	·	·

Screening data deposited in PubChem BioAssay by several laboratories.
